From the EternaBench riboswitch data

System: MS2 coat protein
Assay: apparent Kd, MS2 coat protein; higher = weaker binding; RNA-MaP array; FMN 200 µM where present
Outline: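 The apparent Kd is the median of filtered binding-curve fits, one per cluster, to green signal normalised to red-channel RNA signal and control-cluster median Fmax. The clusters were on Illumina sequencing chips, and stalled E. coli RNA polymerase had transcribed the designs on them. Titration used SNAP-549-labelled MS2 coat protein from 0.7 or 1.5 nM, doubling to 3 µM, without and then with constant ligand, in 100 mM Tris-HCl pH 7.5, 80 mM KCl, 4 mM MgCl2, BSA, DTT, yeast tRNA and Tween-20.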

[1] = designed as: ON switch for flavin mononucleotide, no ligand
[2] = ligand present: flavin mononucleotide, designed as: ON switch for flavin mononucleotide
[3] = designed as: OFF switch for flavin mononucleotide, no ligand
[4] = ligand present: flavin mononucleotide, designed as: OFF switch for flavin mononucleotide

| Sequence | apparent Kd [1] [nM] | apparent Kd [2] [nM] | apparent Kd [3] [nM] | apparent Kd [4] [nM] |
| --- | --- | --- | --- | --- |
| CGUUGUUCCGCAGGAUAUGCAUUGGAUUACAAUGCAGAAGGGCGAUAACAUGAGGAUCACCCAUGUGUGGACAAUAAGGAAGAG | 811 | 62.1 | – | – |
| ACAGAUCCUGACAUGAGGAUCACCCAUGUUAGAUUGUUAUGUCAGGAUAUUAUCUGGCAACCAGAUGAGAAGGGACGAUCUGUG | 240 | 15.5 | – | – |
| AGUGUCAUCGAGAAGGCCUCAACAUGAGGAUCACCCAUGUUGUAAUAUGGGAGGAUAUCGAUGAUACAGCUACGUUUCGUAGCC | 19.5 | 5.91 | – | – |
| GCAUGCGUUCGAGGAUAUCGGUGAGAAACGGAACGAGAAGGCGAUCGAAUGUCUCAUAUUAUGAACAUGAGGAUCACCCAUGUA | 514 | 131 | – | – |
| GCACGGUAAGUGAGGAUAUACCUCUGGAUACAGAGGUAGAAGGCACAUGAGGAUCACCCAUGUCUCAGCCGUGC | – | – | 16.3 | 78.2 |
| UAUAUAUAGUAAGGAUAUGUAUUUAUUUUAUUAACAGAAGGUACUGACAUGAGGAUCACCCAUGUUUUAGUGUGGGCAUGUAGA | – | – | 103 | 146 |
| UAAUUAAGUGUGAGGAUAUGCUGGUCCUUGGAUCAGCAGAAGGCACAUGAGGAUCACCCAUGUAAUUUAUAUAU | – | – | 98.2 | 485 |
| GUACUUGUGCAGAAGGGCAUUUAAUUAGAUUUUUAUGUUGAUCAGAAAUGCAGGAUAUGUUAAACAUGAGGAUCACCCAUGUAC | 171 | 13.1 | – | – |
| AUUUAUCUAGGAUAUACAUGAGGAUCACCCAUGUUGAAGCGUAGGUACCUUUCCGAAUGUAGAAGGAGAGCACC | – | – | 19.9 | 22.2 |
| UUUAUGUCAGGAUAUGAGUAGUAGAACAAUAGUACUACUACUCAGAAGGGACAUGAGGAUCACCCAUGUUCUUC | – | – | 16.7 | 46.6 |
| AGUCAGAGCAGAGGAUAUAUACAUGAGGAUCACCCAUGUGACUGACUACGCUAGAAAUAGCAUGUAUAGAAGGCUGCUCUGACA | – | – | 344 | 911 |
| GGGAAGUUAGGAUAUGCUGCUCGUCACUUGCGUGAUGAGUAGCAGAAGGGACAUGAGGAUCACCCAUGUAAAGA | – | – | 41.6 | 26.2 |
| CCCGGGUUUGUGAGGAUAUGCCCGGGUAAACCCGGGUAGAAGGCACAUGAGGAUCACCCAUGUAAGGGCCCGGG | – | – | 16.7 | 17 |
| AAAAAACAAGGAUAUACGGAUGAAGAUUGUCUUAAUUUUUGACAUGAGGAUCACCCAUGUAGAAGGUGUUAAAA | – | – | 198 | 342 |
| AGCGGAUUGUAGAAGGGUGACAUGAGGAUCACCCAUGUUCAAAUGCGAUUUACGGUAAUUGAUCCACAGGAUAUACAGUCCGAG | 905 | 178 | – | – |
| GGAUAGGACAGAGGAUAUACGUGCUAGAGAUACUAGCAAAAUUUCCUCACAUGAGGAUCACCCAUGUAGAAGGCUGUCCUAUCC | – | – | 18.5 | 435 |
| GUUUUCACAUGAGGAUAUGCUCGCAUUUCAAGAGCAGAAGGUAUGUCUUUAGACAUGAGGAUCACCCAUGUAUUUAUCAUUGAA | 91.1 | 28.4 | – | – |
| CCUUUGAAGAUCCAAAAUUUCAACAUGAGGAUCACCCAUGUGCAGGAUAUCGUGCCAGUGAUGUACGAGAAGGGCAGACUCUGC | – | – | 176 | 177 |
| CCAGAGGAGUAGGAUAUAGGCCGCCAUCGGCGCCUAGAAGGGCUCACAUGAGGAUCACCCAUGUGAUGUUAGUU | – | – | 17.5 | 20 |
| AUGGGUGUACCUUCACAUGAGGAUCACCCAUGUACGGGUGCGCAGGAUAUCCCAAAAGUCAGUAAGGAGAAGGGCGUAUGCCUG | – | – | 312 | 306 |
| AUAUAGAUGGUCAGGAUAUGCUAGUGGUAACAGUAGCAGAAGGGACAUGAGGAUCACCCAUGUGGGUCCUGCUC | – | – | 22.3 | 64 |
| CGCUACUACCAGAAGGACAUGAGGAUCACCCAUGUAGGAUAUGGGUUACACGUUCCUGUGUAUUGUUACUACGCUACGUAUGCG | 168 | 11.9 | – | – |
| GCGCUUAUACAGAAGGCCAUAUACAUGAGGAUCACCCAUGUUAUUUGGUGGAGGAUAUGUUUAUUAUUACAGGUAGAUGAGCGC | 6.3 | 5.72 | – | – |
| UGUUGUAUUACAGGAUAUCUAUUAUUUUUGUUUAGAGAAGGGUAUUCACAUGAGGAUCACCCAUGUAUAUACGAGGAAGUUGUG | 53.5 | 61.8 | – | – |
| GUAUGGAGUACAGGAUAUGUAAGUUUUAAGUGUAUUGGUUAUUACUUAAUUACAGAAGGGUAUUACAUGAGGAUCACCCAUGUA | 12.8 | 9.5 | – | – |
| AGUGUCAUCGAGAAGGCCUUAACAUGAGGAUCACCCAUGUUGUAAUAUGGGAGGAUAUCGAUGAUACAGCUACGUUUCGUAGCA | 10.1 | 5.71 | – | – |
| UAUUGAUAAUAUUUUAACAUGAGGAUCACCCAUGUCGCUCGACAGGAUAUAUUUUAUUUGUUUAAGUAGAAGGGUCGCAGAUUU | 117 | 103 | – | – |
| CUUCAGUCAGGAUAUGUUAAUCUCGCCACUCCACGAGCCGGACAGAAGGGACAUGAGGAUCACCCAUGUUAGAC | – | – | 30 | 22.4 |

| Sequence | apparent Kd [1] [nM] | apparent Kd [2] [nM] | apparent Kd [3] [nM] | apparent Kd [4] [nM] |
| --- | --- | --- | --- | --- |
| GAUAGGACAGAGAAGGACAUAGCUAGAGAUACUAGCAUAUGAACCUCUACAUGAGGAUCACCCAUGUAGGAUAUCUGUCCUAUC | – | – | 6.07 | 6.21 |
| UGGUACAUCAUAGGAUAUCGUGUGUAAACAUGAGGAUCACCCAUGUCAUACGAGAGUAUGUCGAUCGAGAAGGAUGAUGUACCU | 31.2 | 17.2 | – | – |
| AUAUAUACCCAGAAGGUGCCAGCGAGAGCUGCACAUGAGGAUCACCCAUGUUGUCGGUGACGACGCAAGGAUAUGGGUAUAUAU | 25.2 | 7.86 | – | – |
| CCUCAACAGUAGGAUAUCAUAAAACUAUUGUGAUGAGAAGGACUGACAUGAGGAUCACCCAUGUUAACGUGAUA | – | – | 19.6 | 30.5 |
| CUACUCGUUGUGAGGAUAUCGUUUUCGUCACGGAUCGAGAAGGCACAUGAGGAUCACCCAUGUUUGAUGUGGAU | – | – | 32.1 | 79.7 |
| CGGGCACAUGAGGAUCACCCAUGUCAGGAUAUCGGCCGGCGGCCGCCGGGCCGCCGGCCGAGAAGGGACGCCCG | – | – | 16.4 | 18.7 |
| CCUCCACAUGAGGAUCACCCAUGUCAGGAUAUCGUGCGCGCGUUUUCGGUCUUUCGCGCGAGAAGGGACGACUG | – | – | 30.3 | 30.9 |
| ACAAAUGGAGGAUAUACAUGAGGAUCACCCAUGUAUAUCCUACAUAUGUGAUAAUAAUGUAGAAGGCCAUUUGA | – | – | 11.6 | 11.4 |
| AUCAGCUCGUCAGGAUAUACGUCACUGCGUCGGCAGUGUGGUAAGAUCACAUGAGGAUCACCCAUGUAGAAGGGACGAGCUGAU | – | – | 14.4 | 280 |
| UUUUUUGUACAAGGAUAUCUAUUAUAUUCACGUCCUACAUGAGGAUCACCCAUGUUAUAUAUUUUAGAGAAGGUGUAUUGUCUG | 31.7 | 35.5 | – | – |
| UUGUACCGGUGAGGAUAUUUUUAAUAGAACUUUAUGAUAUACAUGAGGAUCACCCAUGUUACUUUAAAGAAGGCAUCGGAUUAU | – | – | 18.9 | 14.8 |
| GGAUGACAAAGUCAUCCAAUACGAACAUGAGGAUCACCCAUGUAGGAUAUGCAUCUCAAAGAGAUGCAGAAGGACAUGUGCCUU | – | – | 36.9 | 272 |
| AUGGUUGUCGUAGGAUAUGUAGGAUAUUCCUACAUGAGGAUCACCCAUGUUCGCAUGGAAGAAGGACGGAAGGACGAUGACCAA | 249 | 118 | – | – |
| AAUAUAAAGAGCUGGUAAAACUCAACAUGAGGAUCACCCAUGUAGGAUAUCAGCACGAUAAGUGCUGAGAAGGACAUCCAGCUC | – | – | 16.3 | 17.1 |
| CUGCUGGAGCUUUGCUUUAGUCGUACAUGAGGAUCACCCAUGUAGGAUAUGGUGGGCUUUGCUUACUAGAAGGAUAGAGUGGUC | – | – | 49.9 | 36.3 |
| ACAUAAAUUCGAGGAUAUCGGUGAUUUAAUUUACGAGAAGGCGAUAAAAGUUAUAAACUUAUAGACAUGAGGAUCACCCAUGUA | 34.9 | 33.1 | – | – |
| UAUAUAUAGUAAGGAUAUGUAAUUAUUUUGUAAACAGAAGGUACUGACAUGAGGAUCACCCAUGUUUUAGUGUGGGCAUGUAGA | – | – | 117 | 182 |
| GGGCUGUCAGGAUAUCCCGGGCCCGGGUAAAUUUGGGCCCGGGAGAAGGGACAUGAGGAUCACCCAUGUGGCCC | – | – | 39.2 | 40.5 |
| CACUGCAAUGUAGGAUAUCGACUGGAAUACAGUCGAGAAGGACAUGAGGAUCACCCAUGUACUAUGAGUGAAUAAUAAGCAGUG | – | – | 88.9 | 834 |
| CACAUUUUAACAGGAUAUGUAUGGUUGCUUAUUAUUGCAAAUUCAAUUAUUACAGAAGGGUUAUACAUGAGGAUCACCCAUGUG | 26.5 | 16.8 | – | – |
| GCUUUAUUGGUCAGGAUAUACAUUUGCUACUCUUUGUAGAAGGGACAUGAGGAUCACCCAUGUACUUUACAUUC | – | – | 16 | 16.4 |
| AAAAAGUGAGGAUAUACAUGAGGAUCACCCAUGUGAAAUCGGAAAAAAAAGGAAAAAAGUAGAAGGCACAAAAA | – | – | 24.2 | 24.3 |
| CCUAAGGACACAGGAUAUAGCGUGGCGGCUGGACUCCAACGGCGAACGGCGCUAGAAGGGUGACCACAUGAGGAUCACCCAUGU | 495 | 206 | – | – |
| GCCUCACAUGAGGAUCACCCAUGUCAGGAUAUGGACUCGAGGGUCUUGGAAGACUGGGCCAGAAGGGACUAUGG | – | – | 57 | 83 |
| CGGGUCUGAGGAUAUCCAUCUUCAUACAUGAGGAUCACCCAUGUUUACCUUUGGGUUCCUGGAGAAGGCAGUUUUC | – | – | 74.9 | 78.4 |
| UUUACUUACGAAGGAUAUGGUUACAUGAGGAUCACCCAUGUAUGUAUAUUGAUCUAGUAUUUUAACCAGAAGGUCGUGAUUAUU | – | – | 31.8 | 46.9 |
| GGAUGACAAAGUCAUCCUCAACGGACAUGAGGAUCACCCAUGUAGGAUAUGCUACUCAAAGAGUAGCAGAAGGACAUGUGUCUU | – | – | 37.3 | 241 |
